Laboratory results taken from ChEMBL document CHEMBL1833877, “Antinociceptive properties of bergenin” (J Nat Prod, 2011).
Calls of active or inactive are those of the source.

How the values were obtained:
Mus musculus [1] = assay: Antinociceptive activity against formalin-induced pain in mouse assessed as paw licking during early phase (0 to 10 mins) at 50 mg/kg, ip administered 40 mins before formalin challenge; assay type: functional, organism-based; set-up: dose 50 mg/kg
In short: (§1)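 Mice were acclimated 30 min in an observation chamber, then given 20 μL of 2.5% formalin sc into the dorsal hind paw. Dosing was ip (2% DMSO/saline vehicle) 40 min beforehand. Time spent licking the injected paw was scored over 0–10 min and 10–60 min. n = 6/group, means ± SEM, ANOVA with Tukey.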

Mus musculus [2] = assay: Antinociceptive activity in ip dosed mouse assessed as inhibition of acetic acid-induced abdominal constrictions administered 40 mins before acetic acid challenge measured for 30 mins; assay type: functional, organism-based; conditions: Abdomen
In short: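 Dosing was ip in 2% DMSO/saline 40 min before ip acetic acid (0.8% v/v, 10 mL/kg). Writhes (abdominal contraction with hind-limb stretching) were counted over 0–30 min. n = 6 mice/group, means ± SEM, ANOVA with Tukey.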

Mus musculus [3] = assay: Antinociceptive activity against formalin-induced pain in mouse assessed as paw licking during early phase (0 to 10 mins) at 100 mg/kg, ip administered 40 mins before formalin challenge; assay type: functional, organism-based; set-up: dose 100 mg/kg; in short: as §1
Mus musculus [4] = assay: Antinociceptive activity against formalin-induced pain in mouse assessed as paw licking during late phase (10 to 60 mins) at 50 mg/kg, ip administered 40 mins before formalin challenge; assay type: functional, organism-based; set-up: dose 50 mg/kg; in short: as §1
Mus musculus [5] = assay: Antinociceptive activity against formalin-induced pain in mouse assessed as paw licking during late phase (10 to 60 mins) at 100 mg/kg, ip administered 40 mins before formalin challenge; assay type: functional, organism-based; set-up: dose 100 mg/kg; in short: as §1
Mus musculus [6] = assay: Neurotoxicity in mouse assessed as effect on motor coordination by measuring reduced latency at 100 mg/kg, ip after 40 mins by rotarod test; assay type: toxicity, organism-based; set-up: dose 100 mg/kg, route intraperitoneal; conditions: in vivo
In short: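 Mice were pre-selected 24 h earlier for staying on the bar for two 120 s periods. Rotarod was a 3 cm bar at 5 rpm. Mice were tested 40 min after ip dosing, with diazepam 10 mg/kg ip as reference. Time on the rod was recorded up to 120 s. n = 6/group.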

Mus musculus [7] = assay: Antinociceptive activity against Freund's complete adjuvant-induced paw inflammation in mouse assessed as reduction in mechanical hyperalgesia at 50 mg/kg, ip administered 40 mins before CFA challenge measured after 2 to 6 hrs; assay type: functional, organism-based; set-up: dose 50 mg/kg
In short: (§2)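 Mice, lightly halothane-anesthetized, got 20 μL complete Freund's adjuvant (1 mg/mL heat-killed M. tuberculosis in paraffin oil/mannide monooleate) sc into the right hind plantar surface. Treatment was ip in 2% DMSO/saline 40 min before CFA. Mechanical threshold was read with von Frey filaments by the up-down method at 2, 4 and 6 h. n = 6 mice/group, means ± SEM, two-way ANOVA with Bonferroni.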

Mus musculus [8] = assay: Antinociceptive activity against Freund's complete adjuvant-induced paw inflammation in mouse assessed as reduction in mechanical hyperalgesia at 100 mg/kg, ip administered 40 mins before CFA challenge measured after 2 to 6 hrs; assay type: functional, organism-based; set-up: dose 100 mg/kg; in short: as §2
Mus musculus [9] = assay: Antinociceptive activity against Freund's complete adjuvant-induced paw inflammation in mouse assessed as reduction in paw edema at 50 mg/kg, ip administered 40 mins before CFA challenge measured after 2 hrs; assay type: functional, organism-based; set-up: dose 50 mg/kg
In short: (§3)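 CFA (20 μL, 1 mg/mL heat-killed M. tuberculosis) was injected sc into the right hind plantar surface. Treatment was ip in 2% DMSO/saline 40 min before. Paw volume was read by plethysmometer before and after CFA, and edema taken as the volume difference (mm3/paw). n = 6 mice/group, means ± SEM, two-way ANOVA with Bonferroni.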

Mus musculus [10] = assay: Antinociceptive activity against Freund's complete adjuvant-induced paw inflammation in mouse assessed as reduction in paw edema at 50 mg/kg, ip administered 40 mins before CFA challenge measured after 4 hrs; assay type: functional, organism-based; set-up: dose 50 mg/kg; in short: as §3
Mus musculus [11] = assay: Antinociceptive activity against Freund's complete adjuvant-induced paw inflammation in mouse assessed as reduction in paw edema at 50 mg/kg, ip administered 40 mins before CFA challenge measured after 6 hrs; assay type: functional, organism-based; set-up: dose 50 mg/kg; in short: as §3
Mus musculus [12] = assay: Antinociceptive activity against Freund's complete adjuvant-induced paw inflammation in mouse assessed as reduction in paw edema at 100 mg/kg, ip administered 40 mins before CFA challenge measured after 2 hrs; assay type: functional, organism-based; set-up: dose 100 mg/kg; in short: as §3
Mus musculus [13] = assay: Antinociceptive activity against Freund's complete adjuvant-induced paw inflammation in mouse assessed as reduction in paw edema at 100 mg/kg, ip administered 40 mins before CFA challenge measured after 4 hrs; assay type: functional, organism-based; set-up: dose 100 mg/kg; in short: as §3
Mus musculus [14] = assay: Antinociceptive activity against Freund's complete adjuvant-induced paw inflammation in mouse assessed as reduction in paw edema at 100 mg/kg, ip administered 40 mins before CFA challenge measured after 6 hrs; assay type: functional, organism-based; set-up: dose 100 mg/kg; in short: as §3
Mus musculus [15] = assay: Effect on baseline nociceptive threshold in Freund's complete adjuvant-induced mouse at 50 to 100 mg/kg, ip administered 40 mins before CFA challenge measured 2 to 6 hrs; assay type: functional, organism-based
Mus musculus [16] = assay: Inhibition of IL1-beta production in Freund's complete adjuvant-induced mouse at 50 mg/kg, ip administered 40 mins before CFA challenge measured after 2 hrs by ELISA; assay type: functional, organism-based; set-up: dose 50 mg/kg
In short: (§4)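 CFA was given intraplantar, with ip dosing (2% DMSO/saline vehicle) 40 min earlier. At 2 h, paw skin was taken under terminal halothane anesthesia. Tissue was extracted (100 mg/mL PBS with 0.4 M NaCl, 0.05% Tween 20 and protease inhibitors) and centrifuged at 3000g for 10 min. Supernatant was assayed by mouse ELISA, in pg/mL. n = 6/group.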

Mus musculus [17] = assay: Inhibition of IL1-beta production in Freund's complete adjuvant-induced mouse at 100 mg/kg, ip administered 40 mins before CFA challenge measured after 2 hrs by ELISA; assay type: functional, organism-based; set-up: dose 100 mg/kg; in short: as §4
Mus musculus [18] = assay: Inhibition of TNF-alpha production in Freund's complete adjuvant-induced mouse at 50 mg/kg, ip administered 40 mins before CFA challenge measured after 2 hrs by ELISA; assay type: functional, organism-based; set-up: dose 50 mg/kg; in short: as §4
Mus musculus [19] = assay: Inhibition of TNF-alpha production in Freund's complete adjuvant-induced mouse at 100 mg/kg, ip administered 40 mins before CFA challenge measured after 2 hrs by ELISA; assay type: functional, organism-based; set-up: dose 100 mg/kg; in short: as §4
Mus musculus [20] = assay: Inhibition of IL10 production in Freund's complete adjuvant-induced C57BL/6 mouse paw at 100 mg/kg, ip administered 40 mins before CFA challenge measured after 3 hrs by ELISA; assay type: functional, organism-based; set-up: dose 100 mg/kg
In short: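 C57BL/6 wild-type mice received an ip dose 40 min before intraplantar CFA. Paw tissue IL-10 was read by ELISA 3 h after CFA, on protein extracts in PBS/0.4 M NaCl/Tween 20 with protease inhibitors. A saline group got 20 μL intraplantar saline instead. n = 6/group, means ± SEM, two-way ANOVA with Bonferroni.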

Mus musculus [21] = assay: Antinociceptive activity against Freund's complete adjuvant-induced paw inflammation in IL10-deficient C57BL/6 mouse assessed as reduction in mechanical hyperalgesia at 100 mg/kg, ip administered 40 mins before CFA challenge measured 2 to 6 hrs; assay type: functional, organism-based; set-up: dose 100 mg/kg; in short: as §2
Mus musculus [22] = assay: Toxicity in mouse assessed as reduction in corporal mass at 50 mg/kg, ip for seven consecutive days relative to control; assay type: organism-based; set-up: dose 50 mg/kg, route intraperitoneal; conditions: in vivo
In short: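 Male mice (22–28 g) weighed and dosed once daily ip for seven consecutive days with test agent or vehicle (2% DMSO in saline). Body mass, general appearance and toxic signs followed and compared with vehicle-treated mice. Data are means ± SEM, 6–9 animals per group.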

Mus musculus [23] = assay: Toxicity in mouse assessed as change in general appearance at 50 mg/kg, ip for seven consecutive days relative to control; assay type: organism-based; set-up: dose 50 mg/kg, route intraperitoneal; conditions: in vivo
In short: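 Mice were weighed and dosed ip once daily for 7 consecutive days, vehicle controls alongside, and monitored for toxic signs and general appearance. At the end, retro-orbital blood was taken under light anesthesia for leukocyte counts. Serum, from blood centrifuged at 2500 rpm for 15 min without anticoagulant, was used for ALT and AST.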

In the case of `COc1c(O)cc2c(c1O)[C@@H]1O[C@H](CO)[C@@H](O)[C@H](O)[C@H]1OC2=O` [BERGENIN], the Activity (Mus musculus [1]) is reported as “Active”, the Activity (Mus musculus [2]) is reported as “Dose-dependent effect” and the Activity (Mus musculus [3]) is reported as “Active”. For the same molecule, the Activity (Mus musculus [4]) was “Active”, the Activity (Mus musculus [5]) was “Active” and the Activity (Mus musculus [6]) was “Non-toxic”. The Activity (Mus musculus [7]) was “Active”, the Activity (Mus musculus [8]) was “Active” and the Activity (Mus musculus [9]) was “Active”. For the same molecule, the Activity (Mus musculus [10]) was “Active”, the Activity (Mus musculus [11]) was “inactive” and the Activity (Mus musculus [12]) was “Active”. The Activity (Mus musculus [13]) was “Active”, the Activity (Mus musculus [14]) was “inactive” and the Activity (Mus musculus [15]) was “inactive”. The inhibition (Mus musculus [16]) was “Active”, the inhibition (Mus musculus [17]) was “Active” and the inhibition (Mus musculus [18]) was “Active”. The inhibition (Mus musculus [19]) was “Active”, the inhibition (Mus musculus [20]) was “inactive” and the Activity (Mus musculus [21]) was “Active”. The Activity (Mus musculus [22]) was “Non-toxic” and the Activity (Mus musculus [23]) was “Non-toxic”.
